Data set [1] has as its system human foreskin fibroblasts. Description: Toxicity to human foreskin fibroblasts. It is filed as cell-based.
Data set [2] relates to P. falciparum strain D6 (CDC/Sierra Leone). Description: SYBR Green assay, P. falciparum strain D6. It is filed as cell-based, Plasmodium falciparum. As to conditions: chloroquine sensitive D6 strain.
Data set [3] has as its system P. falciparum strain TM91C235 (WRAIR, Thailand; chloroquine resistant). Description: SYBR Green assay, P. falciparum strain C235. It is filed as cell-based, Plasmodium falciparum.
Data set [4] has as its system T. gondii (Pru strain expressing firefly luciferase). Description: T. gondii murine infection model. It counts as in vivo, mice. The method in brief: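 Mice infected intraperitoneally with 2x10⁴ Pru-strain T. gondii tachyzoites expressing firefly luciferase. Animals imaged daily by bioluminescence after intraperitoneal luciferin (3mg). Parasite burden in treated mice compared with a DMSO control group on day 6 post-infection. Three separate replicate experiments, analysed singly and pooled; ANOVA with group and run as factors.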

Another data set relates to Toxoplasma gondii. As to conditions: read-out: IC50, growth of T. gondii parasites; cited from earlier work.
The target of data set [5] is T1, Toxoplasma gondii enoyl reductase (TgENR) (Toxoplasma gondii, UniProt Q6UCJ9).
T1 sequence (Q6UCJ9 28-417): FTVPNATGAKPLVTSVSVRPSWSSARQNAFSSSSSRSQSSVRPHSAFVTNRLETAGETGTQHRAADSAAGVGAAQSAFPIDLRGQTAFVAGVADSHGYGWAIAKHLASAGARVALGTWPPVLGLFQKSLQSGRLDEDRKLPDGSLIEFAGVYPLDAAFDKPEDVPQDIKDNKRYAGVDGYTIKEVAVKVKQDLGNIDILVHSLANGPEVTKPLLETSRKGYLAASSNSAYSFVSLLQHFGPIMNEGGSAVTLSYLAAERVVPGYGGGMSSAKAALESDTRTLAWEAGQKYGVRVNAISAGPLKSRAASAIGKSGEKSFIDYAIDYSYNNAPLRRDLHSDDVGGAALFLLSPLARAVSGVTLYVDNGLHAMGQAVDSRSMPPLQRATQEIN
Description: TgENR enzyme assay. It is filed as biochemical. As to conditions: read-out: Inhibition (%) at 1 µM.

pIC50: −log10 of the molar value.

The compound `Oc1cc(Cl)ccc1Oc1ccc2ccccc2c1` [Compound 2] came in with a Toxicity in data set [1] greater than 10 µM.
On the same count and under the same terms, in the case of `Oc1cc(Cl)ccc1Oc1ccc(C(F)(F)F)cc1Cl` [Compound 3] it was greater than 10 µM; in that of `CN1CCN(c2ccc(Oc3ccc(Cl)cc3O)cc2)CC1` [Compound 5a], greater than 10 µM; in that of `Oc1cc(Cl)ccc1Oc1ccc(N2CCOCC2)cc1` [Compound 5b], greater than 10 µM.
Take `CC(=O)N1CCN(c2ccc(Oc3ccc(Cl)cc3O)cc2)CC1` [Compound 5c]: in data set [2], the “activity against P. falciparum D6” value is “inactive”. The Toxicity in data set [1] is greater than 10 µM. The “activity against P. falciparum C235” value in data set [3] was “inactive”. The “efficacy at lower dose” value in data set [4] (50mg/kg) was “not effective”. Moreover, in data set [4] (75mg/kg, by the seventh day after infection), the “toxicity in infected mice” value is “toxic”. For the same compound, the “solubility of higher dose” value in data set [4] (100mg/kg) is “not completely soluble”.
In turn, `CN1CCN(Cc2ccc(Oc3ccc(Cl)cc3O)cc2)CC1` [Compound 5d] returned a Toxicity in data set [1] greater than 10 µM.
Regarding `O=S(=O)(c1ccc(Oc2ccc(Cl)cc2O)cc1)N1CCCC1` [Compound 7a], in data set [1], the Toxicity is greater than 10 µM.
In data set [1], `O=S(=O)(c1ccc(Oc2ccc(Cl)cc2O)cc1)N1CCCCC1` [Compound 7b] showed a Toxicity greater than 10 µM.
In data set [1], `Cn1cc(C(=O)Nc2ccc(Cl)cc2O)c(C(F)(F)F)n1` [Compound 10] showed a Toxicity greater than 10 µM.
With `CNC(=O)c1ccc(Oc2ccc(Cl)cc2O)o1` [Compound 14a], the Toxicity in data set [1] is given as greater than 10 µM.
`Cc1cc(NC(=O)c2ccc(Oc3ccc(Cl)cc3O)o2)no1` [Compound 14b]: the Toxicity in data set [1] is greater than 10 µM.
Compound `CC(=O)N1CCN(C(=O)c2ccc(Oc3ccc(Cl)cc3O)o2)CC1` [Compound 14c] gave a Toxicity in data set [1] greater than 10 µM.
`O=C(O)c1ccc(Oc2ccc(Cl)cc2O)s1` [Compound 16] gave a Toxicity in data set [1] greater than 10 µM.
For `CC(C)(C)OC(=O)N1CCN(C(=O)c2ccc(Oc3ccc(Cl)cc3O)s2)CC1` [Compound 17b], in data set [1], the Toxicity is reported as greater than 10 µM.
In data set [1], `O=C(c1ccc(Oc2ccc(Cl)cc2O)s1)N1CCNCC1` [Compound 17c] gave a Toxicity greater than 10 µM.
With `CC(=O)N1CCN(Cc2ccc(Oc3ccc(Cl)cc3O)s2)CC1` [Compound 18], the Toxicity in data set [1] is given as greater than 10 µM.
For the compound `Oc1cc(Cl)ccc1Oc1ccc2ncccc2c1` [Compound 19], in data set [1], the Toxicity is given as greater than 10 µM.
For the compound `Oc1cc(Cl)ccc1Oc1ccc(Cl)cc1Cl` [Triclosan], the pIC50 – broadly, the negative decadic logarithm of the IC50, by convention in mol/L – in the data set on Toxoplasma gondii was roughly 6.70. In data set [1], this compound yielded a Toxicity greater than 10 µM. Besides, in data set [5], the inhibition – broadly, the drop in the measured response relative to a control, in per cent – at 1 µM was 98%.

(Values after publication PMC3625046 (Bioorganic & medicinal chemistry letters, 2013).)
